Data as given in ChEMBL document CHEMBL4257497, “Design, synthesis and biological evaluation of novel 1,3-diarylpyrazoles as cyclooxygenase inhibitors, antiplatelet and anticancer agents” (Medchemcomm, 2018).

Assays:
[1] = molecular target: T1, COX1 (Prostaglandin G/H synthase 1) (Ovis aries, UniProt P05979); experiment: Inhibition of sheep COX1 at 10 uM assessed as reduction in PGE2 formation using arachidonic acid as substrate by enzyme immunoassay relative to control; conditions: probe arachidonic acid
T1 sequence (P05979 whole entry): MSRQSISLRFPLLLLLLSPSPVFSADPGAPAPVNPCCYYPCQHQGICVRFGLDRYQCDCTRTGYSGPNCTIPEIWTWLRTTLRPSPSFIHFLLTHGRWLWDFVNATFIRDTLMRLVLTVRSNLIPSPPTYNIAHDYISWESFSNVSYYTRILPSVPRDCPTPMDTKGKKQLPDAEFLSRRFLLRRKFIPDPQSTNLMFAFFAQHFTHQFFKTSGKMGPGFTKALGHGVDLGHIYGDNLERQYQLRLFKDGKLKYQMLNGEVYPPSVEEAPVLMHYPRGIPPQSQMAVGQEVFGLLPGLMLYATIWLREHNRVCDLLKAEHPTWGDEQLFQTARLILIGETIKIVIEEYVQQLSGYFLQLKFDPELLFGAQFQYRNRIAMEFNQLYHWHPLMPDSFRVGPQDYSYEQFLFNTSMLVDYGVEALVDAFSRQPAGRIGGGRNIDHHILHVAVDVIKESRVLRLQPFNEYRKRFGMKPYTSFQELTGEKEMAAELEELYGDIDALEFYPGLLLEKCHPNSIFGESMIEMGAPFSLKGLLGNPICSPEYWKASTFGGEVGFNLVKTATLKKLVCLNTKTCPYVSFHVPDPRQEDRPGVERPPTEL
Summary of the method: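 Recombinant ovine COX-1, test agent at 10 μM, arachidonic acid as substrate. PGE2 formed is measured by competitive EIA (PGE2–acetylcholinesterase tracer, monoclonal anti-PGE2, Ellman's reagent, absorbance 412 nm) and quantified from an 8-point PGE2 standard curve. Result given as % inhibition of enzyme activity.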

[2] = tested on: Platelet; experiment: Antiplatelet activity in human platelet rich plasma assessed as inhibition of arachidonic acid-induced platelet aggregation at 100 uM preincubated for 5 mins followed by arachidonic acid addition measured for 3 mins by aggregometric analysis relative to control; format: functional
Summary of the method: (§1)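 Citrated venous blood (3.2% citrate, 1:9) from healthy donors free of antiplatelet drugs for 10 days; PRP from 800 rpm 10 min spin, PPP from 1500 rpm 10 min; count set to 3.8 × 10^5 platelets […]. PRP stirred at 1100 rpm, 37 °C; compound in DMSO (1% carrier) 5 min before agonist (AA final 700 μM; collagen 5 μg ml−1). Turbidimetric read, triplicate; % inhibition versus DMSO-treated maximum aggregation.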

[3] = tested on: Platelet; experiment: Antiplatelet activity in human platelet rich plasma assessed as inhibition of collagen-induced platelet aggregation at 100 uM preincubated for 5 mins followed by arachidonic acid addition measured for 3 mins by aggregometric analysis relative to control; format: functional; summary of the method: as §1
[4] = tested on: Huh-7; experiment: Cytotoxicity against human HuH7 cells after 72 hrs by SRB assay; format: functional, cell-based
Summary of the method: (§2)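 Cells cultured in DMEM with 10% FBS, 1% non-essential amino acids, penicillin/streptomycin, 37 °C, 5% CO2. 2000–3000 cells per well seeded, grown 24 h, then exposed 72 h to compound (DMSO) at 40, 20, 10, 5, 2.5 μM. TCA fixation, 0.4% SRB stain, unbound dye washed off with 1% acetic acid, bound dye dissolved in 10 mM Tris base, absorbance 515 nm. IC50 against DMSO controls, triplicate.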

[5] = tested on: MCF7; experiment: Cytotoxicity against human MCF7 cells after 72 hrs by SRB assay; format: functional, cell-based; summary of the method: as §2
[6] = tested on: HCT-116; experiment: Cytotoxicity against human HCT116 cells after 72 hrs by SRB assay; format: functional, cell-based; summary of the method: as §2
[7] = tested on: Platelet; experiment: Antiplatelet activity in human platelet rich plasma assessed as inhibition of arachidonic acid-induced platelet aggregation preincubated for 5 mins followed by arachidonic acid addition measured for 3 mins by aggregometric analysis; format: functional, cell-based
[8] = Homo sapiens, Huh-7, 72 h, read-out: IC50
[9] = Homo sapiens, MCF7, 72 h, read-out: IC50
[10] = Homo sapiens, HCT-116, 72 h, read-out: IC50

| SMILES | inhibition at 10 µM [1] | inhibition at 100 µM [2] | inhibition at 100 µM [3] | IC50 [4, 8] | IC50 [5, 9] | IC50 [6, 10] | IC50 ([4]; huh-7) | IC50 ([5]; mcf7) | IC50 ([6]; hct-116) | IC50 [7] |
| --- | --- | --- | --- | --- | --- | --- | --- | --- | --- | --- |
| O=C(/C=C/c1cn(-c2ccccc2)nc1-c1ccncc1)NCCc1ccncc1 | 26.6% | 71.4% | 74.6% | 6.5 µM | 11 µM | 7.1 µM |  |  |  |  |
| Cc1nccn1CCNC(=O)/C=C/c1cn(-c2ccccc2)nc1-c1cccnc1 | 2.46% | 0% | 15.5% | 25.6 µM | 21.8 µM | 20 µM |  |  |  |  |
| O=C(/C=C/c1cn(-c2ccccc2)nc1-c1cccnc1)NCc1cccnc1 | 5.56% | 1.26% | 63.3% | 21 µM | 30.9 µM | 21.6 µM |  |  |  |  |
| Cc1nccn1CCCNC(=O)/C=C/c1cn(-c2ccc(S(C)(=O)=O)cc2)nc1-c1cccnc1 | 36.8% | 19.5% | 11.1% |  |  |  | Not Active | Not Active | Not Active |  |
| O=C(/C=C/c1cn(-c2ccccc2)nc1-c1ccncc1)NCc1ccncc1 | 5.82% | 4.96% | 50.1% | 32.6 µM |  | 19.9 µM |  | Not Active |  |  |
| CS(=O)(=O)c1ccc(-n2cc(/C=C/C(=O)NCc3ccccn3)c(-c3cccnc3)n2)cc1 | 10.7% | 8.92% | 59.8% | 24.7 µM |  | 27 µM |  | Not Active |  |  |
| O=C(/C=C/c1cn(-c2ccccc2)nc1-c1cccnc1)NCCc1ccncc1 | 10.2% | 11.3% | 75.9% | 14.5 µM |  | 26.7 µM |  | Not Active |  |  |
| Cc1nccn1CCNC(=O)/C=C/c1cn(-c2ccccc2)nc1-c1ccncc1 | 16.9% | 2.54% | 35% | 21 µM |  | 12.6 µM |  | Not Active |  |  |
| O=C(/C=C/c1cn(-c2ccccc2)nc1-c1cccnc1)NCCc1cccnc1 | 0.45% | 0% | 76.6% | 8.1 µM | 30.8 µM | 16.9 µM |  |  |  |  |
| O=C(/C=C/c1cn(-c2ccccc2)nc1-c1cccnc1)NCc1ccccn1 | 11.3% | 0% | 56.5% | 18.5 µM | 27.8 µM | 24.5 µM |  |  |  |  |
| O=C(/C=C/c1cn(-c2ccccc2)nc1-c1cccnc1)NCCCn1ccnc1 | 0.12% | 16.1% | 86.5% | 14.3 µM | 15.4 µM | 17.6 µM |  |  |  |  |
| CS(=O)(=O)c1ccc(-n2cc(/C=C/C(=O)NCc3ccncc3)c(-c3cccnc3)n2)cc1 | 12.5% | 6.2% | 40.9% |  |  | 31.7 µM | Not Active | Not Active |  |  |
| O=C(/C=C/c1cn(-c2ccccc2)nc1-c1cccnc1)NCc1ccncc1 | 11.6% | 4.54% | 36.6% | 24.4 µM |  |  |  | Not Active | Not Active |  |
| Cc1nccn1CCCNC(=O)/C=C/c1cn(-c2ccccc2)nc1-c1ccncc1 | 5.41% | 7.91% | 41.3% | 21.1 µM |  | 10.8 µM |  | Not Active |  |  |
| CS(=O)(=O)c1ccc(-n2cc(/C=C/C(=O)NCCc3cccnc3)c(-c3cccnc3)n2)cc1 | 1.31% | 14.6% | 70.3% |  |  |  | Not Active | Not Active | Not Active |  |
| Cc1nccn1CCNC(=O)/C=C/c1cn(-c2ccc(S(C)(=O)=O)cc2)nc1-c1cccnc1 | 29.6% | 14.3% | 8.6% |  |  |  | Not Active | Not Active | Not Active |  |
| O=C(/C=C/c1cn(-c2ccccc2)nc1-c1cccnc1)NCCc1ccccn1 | 3.21% | 3.68% | 21.9% | 18.9 µM | 24.9 µM | 14.2 µM |  |  |  |  |
| O=C(/C=C/c1cn(-c2ccccc2)nc1-c1ccncc1)NCc1cccnc1 | 13.7% | 43.3% | 63.4% |  |  | 14.6 µM | Not Active | Not Active |  |  |
| Cc1nccn1CCCNC(=O)/C=C/c1cn(-c2ccccc2)nc1-c1cccnc1 | 0.32% | 1.24% | 60.3% | 13.4 µM | 25.1 µM | 21.4 µM |  |  |  |  |
| CS(=O)(=O)c1ccc(-n2cc(/C=C/C(=O)NCCCn3ccnc3)c(-c3cccnc3)n2)cc1 | 40.5% | 82.4% | 52.6% |  |  |  | Not Active | Not Active | Not Active |  |
| CC(=O)Oc1ccccc1C(=O)O [ASPIRIN] |  | 100% | 100% |  |  |  |  |  |  | 7.7 µM |
| O=c1[nH]cc(F)c(=O)[nH]1 [FLUOROURACIL] |  |  |  |  | 1.4 µM |  |  |  |  |  |
| COc1ccc2c(c1)c(CC(=O)O)c(C)n2C(=O)c1ccc(Cl)cc1 [INDOMETHACIN] | 69.5% |  |  |  |  |  |  |  |  |  |
